Structures can show the parent of a compound that is named as a salt.
Test system: HIV-1RF challenged T-lymphoblastic CEM-SS cells
Assay: XTT anti-HIV-1 cytopathicity assay in CEM-SS cells
Type: cell-based
Outline: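 CEM-SS cells grown in phenol red-free RPMI 1640 with 5% FBS, 2 mM L-glutamine and 50 μg/mL gentamicin. Washed log-phase cells seeded at 5 × 10^3 per well with serial dilutions of compound in DMSO. HIV-1RF diluted to give 80–90% cell kill at 6 days, with parallel uninfected wells for toxicity. Incubated 6 days at 37 °C, viability read by XTT, in triplicate.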

CC(=O)c1ccc2c(c1)N(CCCN(C)C)c1ccccc1S2 [Acepromazine maleate]
protective effect against HIV-1-induced cytopathicity (in words): not protective

Source: paper PMC4227816 (Journal of the American Chemical Society, 2014)
